# Reference: ChEMBL document CHEMBL1250463, “N(epsilon)-Modified lysine containing inhibitors for SIRT1 and SIRT2” (Bioorg Med Chem, 2010)
# Assays:
# [1] = biological target: T1, NAD-dependent protein deacetylase sirtuin-2 (Homo sapiens) (UniProt Q8IXJ6); assay: Inhibition of GST-SIRT2 at 200 uM after 1 hr by Fluor de Lys fluorescence assay
# T1 sequence (whole entry): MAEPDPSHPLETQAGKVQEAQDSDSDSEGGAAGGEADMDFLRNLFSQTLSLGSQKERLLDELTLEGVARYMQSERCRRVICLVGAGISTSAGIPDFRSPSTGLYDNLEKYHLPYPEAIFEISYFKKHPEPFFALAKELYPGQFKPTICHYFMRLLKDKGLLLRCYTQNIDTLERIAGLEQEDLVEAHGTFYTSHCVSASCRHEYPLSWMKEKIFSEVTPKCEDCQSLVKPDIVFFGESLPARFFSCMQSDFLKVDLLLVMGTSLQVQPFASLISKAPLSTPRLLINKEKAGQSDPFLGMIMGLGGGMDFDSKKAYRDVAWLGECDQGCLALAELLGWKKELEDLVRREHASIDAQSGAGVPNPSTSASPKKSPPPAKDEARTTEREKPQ
# How it was run: (§1)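 Recombinant GST-SIRT2 with Fluor de Lys acetylated SIRT2 peptide substrate at 70% of its Km, plus NAD+, in HDAC assay buffer with 1 mg/ml BSA. Compound or DMSO was preincubated 5 min at rt with buffer, substrate and NAD+. Enzyme was added to start the reaction, run 1 h at 37 °C. Developer with 2 mM nicotinamide followed for 45 min at 37 °C, then fluorescence was read.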
# [2] = biological target: T2, NAD-dependent protein deacetylase sirtuin-1 (Homo sapiens) (UniProt Q96EB6); assay: Inhibition of GST-SIRT1 at 200 uM after 1 hr by Fluor de Lys fluorescence assay
# T2 sequence (whole entry): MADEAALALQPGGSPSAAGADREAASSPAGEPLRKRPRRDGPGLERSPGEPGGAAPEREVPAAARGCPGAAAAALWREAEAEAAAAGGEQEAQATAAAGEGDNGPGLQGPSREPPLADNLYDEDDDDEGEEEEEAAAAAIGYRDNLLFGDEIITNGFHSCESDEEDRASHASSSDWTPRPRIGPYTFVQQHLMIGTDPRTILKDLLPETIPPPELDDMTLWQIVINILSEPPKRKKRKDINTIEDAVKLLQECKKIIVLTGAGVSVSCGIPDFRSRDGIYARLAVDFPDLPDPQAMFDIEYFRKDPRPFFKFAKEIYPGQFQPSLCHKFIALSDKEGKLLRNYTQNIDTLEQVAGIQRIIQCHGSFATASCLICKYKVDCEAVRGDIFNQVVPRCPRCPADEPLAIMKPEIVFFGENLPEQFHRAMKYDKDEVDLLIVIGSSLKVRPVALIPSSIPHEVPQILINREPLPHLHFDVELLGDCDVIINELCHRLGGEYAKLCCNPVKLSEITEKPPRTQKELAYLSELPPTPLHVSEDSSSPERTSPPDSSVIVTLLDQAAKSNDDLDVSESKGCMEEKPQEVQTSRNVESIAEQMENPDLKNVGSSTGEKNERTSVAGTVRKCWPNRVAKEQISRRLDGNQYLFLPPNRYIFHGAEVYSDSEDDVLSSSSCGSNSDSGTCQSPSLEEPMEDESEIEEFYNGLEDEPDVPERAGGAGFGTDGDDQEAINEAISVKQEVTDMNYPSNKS
# How it was run: (§2)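 Recombinant GST-SIRT1 with Fluor de Lys acetylated SIRT1 peptide substrate at 70% of its Km, plus NAD+, in HDAC assay buffer with 1 mg/ml BSA. Buffer, substrate, NAD+ and compound in DMSO (2.5 in 50 total) were preincubated 5 min at rt. Enzyme addition started the reaction, run 1 h at 37 °C. Developer plus 2 mM nicotinamide was then added for 45 min at 37 °C before fluorescence read-out.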
# [3] = biological target: T3, NAD-dependent protein deacetylase sirtuin-2 (Homo sapiens, UniProt Q8IXJ6); assay: Inhibition of GST-SIRT2 after 1 hr by Fluor de Lys fluorescence assay; how it was run: as §1
# T3 sequence (Q8IXJ6 whole entry): T1 sequence (whole entry)
# [4] = biological target: T4, NAD-dependent protein deacetylase sirtuin-1 (Homo sapiens, UniProt Q96EB6); assay: Inhibition of GST-SIRT1 after 1 hr by Fluor de Lys fluorescence assay; how it was run: as §2
# T4 sequence (Q96EB6 whole entry): T2 sequence (whole entry)
inhibition [1] [%],inhibition [2] [%],IC50 [3] [µM],IC50 [4] [µM],Structure (SMILES)
2,9,–,–,COC(=O)[C@H](C)NC(=O)[C@H](CCCCNC(=O)c1cccnc1)NC(=O)[C@H](C)NC(C)=O
20,33,–,–,CC(=O)N[C@@H](C)C(=O)N[C@@H](CCCCNC(=O)/C=C(/C)C(F)(F)F)C(=O)N[C@@H](C)C(=O)O
68,66,60,88,CNC(=O)[C@H](C)NC(=O)[C@H](CCCCNC(C)=O)NC(=O)[C@H](C)NC(C)=O
42,62,223,122,CC(=O)NCCCC[C@H](NC(=O)[C@H](C)NC(C)=O)C(=O)N[C@@H](C)C(=O)O
8,19,–,–,COC(=O)[C@H](C)NC(=O)[C@H](CCCCNC(=O)CCl)NC(=O)[C@H](C)NC(C)=O
0,1,–,–,COC(=O)[C@H](C)NC(=O)[C@H](CCCCNS(=O)(=O)c1ccc(C)cc1)NC(=O)[C@H](C)NC(C)=O
34,39,–,–,CNC(=O)[C@H](C)NC(=O)[C@H](CCCCNC(=O)c1ccc(N(C)C)cc1)NC(=O)[C@H](C)NC(C)=O
76,94,30,12,CC(=O)N[C@@H](C)C(=O)N[C@@H](CCCCNC(=O)CC(C)C)C(=O)N[C@@H](C)C(=O)O
54,33,129,–,COC(=O)[C@H](C)NC(=O)[C@H](CCCCNC(=O)C1=CCCCC1)NC(=O)[C@H](C)NC(C)=O
0,4,–,–,COC(=O)[C@H](C)NC(=O)[C@H](CCCCNC(=O)c1ccccn1)NC(=O)[C@H](C)NC(C)=O
99,100,3.6,0.7,CC(=O)N[C@@H](C)C(=O)N[C@@H](CCCCNC(=S)CC(C)C)C(=O)N[C@@H](C)C(=O)O
3,11,–,–,COC(=O)[C@H](C)NC(=O)[C@H](CCCCNC(=O)OCc1ccccc1)NC(=O)[C@H](C)NC(C)=O
21,26,–,–,COC(=O)[C@H](C)NC(=O)[C@H](CCCCNC(=O)Cc1ccccn1)NC(=O)[C@H](C)NC(C)=O
14,12,–,–,COC(=O)[C@H](C)NC(=O)[C@H](CCCCNC(=O)c1ccccc1)NC(=O)[C@H](C)NC(C)=O
13,24,–,–,COC(=O)[C@H](C)NC(=O)[C@H](CCCCNC(=O)N(C)C)NC(=O)[C@H](C)NC(C)=O
52,53,338,223,COC(=O)[C@H](C)NC(=O)[C@H](CCCCNC(=O)C(C)(C)C)NC(=O)[C@H](C)NC(C)=O
13,6,–,–,CC(C)(C)OC(=O)NCCCC[C@H](NC(=O)OCc1ccccc1)C(=O)Nc1ccccc1

inhibition [1] [%],inhibition [2] [%],IC50 [3] [µM],IC50 [4] [µM],Structure (SMILES)
5,0,–,–,COC(=O)[C@H](C)NC(=O)[C@H](CCCCNS(=O)(=O)c1ccc([N+](=O)[O-])cc1)NC(=O)[C@H](C)NC(C)=O
41,23,–,–,CNC(=O)[C@H](C)NC(=O)[C@H](CCCCNC(=O)c1cccn1C)NC(=O)[C@H](C)NC(C)=O
57,39,180,268,COC(=O)[C@H](C)NC(=O)[C@H](CCCCNC(C)=O)NC(=O)[C@H](C)NC(C)=O
95,96,23,6.1,CNC(=O)[C@H](C)NC(=O)[C@H](CCCCNC(=O)C=C(C)C)NC(=O)[C@H](C)NC(C)=O
74,78,69,46,COC(=O)[C@H](C)NC(=O)[C@H](CCCCNC(=O)C=C(C)C)NC(=O)[C@H](C)NC(C)=O
26,36,–,–,CNC(=O)[C@H](C)NC(=O)[C@H](CCCCNC(=O)c1ccc[nH]1)NC(=O)[C@H](C)NC(C)=O
9,20,–,–,C/C=C/C(=O)NCCCC[C@H](NC(=O)[C@H](C)NC(C)=O)C(=O)N[C@@H](C)C(=O)OC
16,48,–,1770,COC(=O)[C@H](C)NC(=O)[C@H](CCCCNC(=O)CBr)NC(=O)[C@H](C)NC(C)=O
52,95,77,11,CC(=O)N[C@@H](C)C(=O)N[C@@H](CCCCNC(=O)C=C(C)C)C(=O)N[C@@H](C)C(=O)O
8,17,–,–,COC(=O)[C@H](C)NC(=O)[C@H](CCCCNS(C)(=O)=O)NC(=O)[C@H](C)NC(C)=O
39,39,–,–,C/C=C(\C)C(=O)NCCCC[C@H](NC(=O)[C@H](C)NC(C)=O)C(=O)N[C@@H](C)C(=O)OC
0,10,–,–,COC(=O)[C@H](C)NC(=O)[C@H](CCCCNC(=O)Cc1cccnc1)NC(=O)[C@H](C)NC(C)=O
4,15,–,–,COC(=O)[C@H](C)NC(=O)[C@H](CCCCNS(=O)(=O)C(F)(F)F)NC(=O)[C@H](C)NC(C)=O
96,100,9.8,0.24,CC(=O)N[C@@H](C)C(=O)N[C@@H](CCCCNC(C)=S)C(=O)N[C@@H](C)C(=O)O
0,8,–,–,COC(=O)NCCCC[C@H](NC(=O)[C@H](C)NC(C)=O)C(=O)N[C@@H](C)C(=O)OC
77,82,66,40,CNC(=O)[C@H](C)NC(=O)[C@H](CCCCNC(=O)C(C)(C)C)NC(=O)[C@H](C)NC(C)=O

Structure (SMILES),inhibition [1] [%],inhibition [2] [%],IC50 [3] [µM],IC50 [4] [µM]
CC(=O)N[C@@H](C)C(=O)N[C@@H](CCCCNC(C)=[Se])C(=O)N[C@@H](C)C(=O)O,97,100,7.2,0.37
CC(=[Se])NCCCC[C@H](NC(=O)OCc1ccccc1)C(=O)Nc1ccccc1,99,98,2.7,1.8
CP(C)(=S)NCCCC[C@H](NC(=O)OCc1ccccc1)C(=O)Nc1ccccc1,27,10,–,–
